Records with an inconclusive call do not appear. Active and inactive are the calls of the source.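 Rule for the calls: active = viability under 80% at one or more tested concentrations, read as toxic; inconclusive = replicate runs disagree on whether the viability cutoff is met; inactive = viability stays at 80% or higher at every dose.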
How the values were obtained:
[1] = viability loss in Vero E6 cells – cell-based, set 3, cytotoxicity control for PfM17LAP inhibitor project, dose response (AID 602317); details: Vero E6 viability, CellTiter-Glo luminescence, 72 h; at 50 µM (top of the series)
Method in brief: (§1)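 System: Vero E6 cells / Benchmarks: DMSO vehicle wells / Evaluation: % viability vs DMSO wells, CC50 from bounded 4-parameter fit / Measured by: CellTiter-Glo luminescence / Incubation: 72 h compound exposure at 37 °C, 5% CO2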

[2] = tested on: Vero E6 viability, CellTiter-Glo luminescence, 72 h; assay: as above
Method in brief: as §1

Structure (SMILES)	viability [1]	CC50 [2]
CN1CCN(CCCc2ccc(O)c(O)c2)CC1	96% (inactive)	
CCCCOc1ccc(C(C)C(=O)O)cc1 (stereo unspecified)	90.8% (inactive)	
Oc1ccc(CCNC(c2ccccc2)c2ccccc2)cc1O		38.7 µM
CN1CCN(c2nc(-c3ccc(O)c(O)c3)cs2)CC1	97.9% (inactive)	
CC(C)(C(=O)NO)c1ccccc1	104% (inactive)	
CCCCOc1ccc(C(C)C(=O)NO)cc1 (stereo unspecified)		40.8 µM
COC(=O)Cc1ccc(OCCN(C)C)cc1	98.9% (inactive)	
COc1ccc(CCCN2CCN(C)CC2)cc1OC	99.5% (inactive)	
COc1ccc(CCN(C)c2ccnc3ccccc23)cc1OC	84.9% (inactive)	
COC(=O)Cc1ccc(OCC(C)C)cc1	109% (inactive)	
CN1CCN(CCc2ccc(O)c(O)c2)CC1	102% (inactive)	
COc1ccc(CCNc2c3ccccc3nc3ccccc23)cc1OC		17.9 µM
CCCCOc1ccc(CNc2c(N(C)O)c(=O)c2=O)cc1	91% (inactive)	
CCCCOc1ccc(CC(=O)N(C)O)cc1		44.6 µM
O=C(NCc1ccc(Cl)cc1)C1CCN(S(=O)(=O)c2ccc(Br)s2)CC1		21.8 µM
CC[C@H](C)[C@H](NS(=O)(=O)c1ccc(Br)s1)C(=O)NCc1ccc2c(c1)OCO2	107% (inactive)	
O=C(NO)c1cccc2ccccc12	84.7% (inactive)	
COc1ccc(CC(=O)NO)cc1	102% (inactive)	
Oc1ccc(CCNc2ccnc3ccccc23)cc1O	95.5% (inactive)	
CCCCOc1ccc(CC(=O)O)cc1	95.5% (inactive)	
CCc1ccc(NC(=O)Cc2nc(-c3ccc(O)c(O)c3)cs2)cc1		42.2 µM
CCCCOc1ccc(C(C)(C)C(=O)O)cc1	98.2% (inactive)	
CC[C@H](C)[C@H](NS(=O)(=O)c1ccc(Br)s1)C(=O)NCc1ccc(Cl)cc1		46.4 µM

Structure (SMILES)	viability [1]	CC50 [2]
COc1ccc(CCN(C)c2c3ccccc3nc3ccccc23)cc1OC		40.8 µM
CCCOc1ccc(CC(=O)O)cc1	81.1% (inactive)	
O=C(Cc1ccc(Oc2ccccc2)cc1)NO		45 µM
CCCCOc1ccc(CN(O)C(=O)c2ccccc2)cc1		20.9 µM
CCCCCCCCCC(=O)NO		31 µM
Oc1ccc(-c2csc(Nc3ncccn3)n2)cc1O	87.7% (inactive)	
CCCOc1ccc(CC(=O)NO)cc1	91.5% (inactive)	
Oc1ccc(CCNc2c3ccccc3nc3ccccc23)cc1O		45.4 µM
O=C(Cc1ccc(OCc2ccccc2)cc1)NO		48.5 µM
COc1ccc(CCNC(c2ccccc2)c2ccccc2)cc1OC		45.8 µM
CN(C)CCOc1ccc(CC(=O)O)cc1	98.8% (inactive)	
CCCCOc1ccc(C(C)(C)C(=O)NO)cc1	81.2% (inactive)	
CN(O)C(=O)Cc1ccc(OCc2ccccc2)cc1		32.5 µM
CCCOc1ccc(CC(=O)OC)cc1	100% (inactive)	
CCCCOc1ccc(C(C)C(=O)OC)cc1 (stereo unspecified)	97.4% (inactive)	
CCCCOc1ccc(CCC(=O)NO)cc1		34.1 µM
CCCCOc1ccc(CNc2c(N(O)Cc3ccccc3)c(=O)c2=O)cc1	95.5% (inactive)	
CCCCOc1cccc(CC(=O)OC)c1	99.7% (inactive)	
CCC(C)Oc1ccc(CC(=O)OC)cc1 (stereo unspecified)	93% (inactive)	
Cc1ccc(CC(=O)NO)cc1	104% (inactive)	
CCOc1ccc(CC(=O)NO)cc1	96.8% (inactive)	
CC[C@H](C)[C@H](NC(=O)c1ccc(C(C)(C)C)cc1)C(=O)NCc1ccc2c(c1)OCO2		38.2 µM
O=C(NCc1ccc2c(c1)OCO2)C1CCN(S(=O)(=O)c2ccc(Br)s2)CC1	95.4% (inactive)	

Source: PubChem BioAssay AID602317 (Southern Research Specialized Biocontainment Screening …, 2012)
